Experimental data as given in ChEMBL document CHEMBL2029233, “Des-acyl ghrelin fragments and analogues promote survival of pancreatic β-cells and human pancreatic islets and prevent diabetes in streptozotocin-treated rats” (2012).
Active and inactive are the calls of the source. The rule behind the calls is not given here. Peptide text beside a SMILES is read from it.

How the values were obtained:
HIT-T15 [1] = experiment: Cytoprotective activity in hamster HIT-T15 cells assessed as inhibition of serum starvation-induced cell death at 1 to 100 nM after 24 hrs by MTT assay relative to control; format: functional, cell-based; settings: Mesocricetus auratus
How it was run: (§1)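 Viability by MTT in HIT-T15 cells seeded at 5×10^3/well, serum-starved 24 h, then 24 h more in serum-free medium with peptide (1–100 nM). MTT 1 mg/mL ~1 h, DMSO solubilization, absorbance 570 nm. Expressed as percent of serum-free control. Mean ± SE, ≥3 experiments in quadruplicate.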

HIT-T15 [2] = experiment: Cytoprotective activity in hamster HIT-T15 cells assessed as inhibition of IFN-gamma/TNFalpha/IL1beta-induced cell death at 1 to 100 nM after 24 hrs by MTT assay relative to control; format: functional, cell-based; settings: Mesocricetus auratus
How it was run: (§2)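 HIT-T15 cells (5×10^3/well) serum-starved 24 h, then 24 h serum-free with IFN-γ 100 ng/mL, TNF-α 200 ng/mL, IL-1β 10 ng/mL plus peptide (1–100 nM). MTT 1 mg/mL ~1 h, formazan dissolved in DMSO, A570. Reported as percent of cytokine control. Mean ± SE of ≥3 experiments in quadruplicate.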

HIT-T15 [3] = experiment: Cytoprotective activity in hamster HIT-T15 cells assessed as inhibition of IFN-gamma/TNFalpha/IL1beta-induced cell death at 10 to 100 nM after 24 hrs by MTT assay relative to control; format: functional, cell-based; settings: Mesocricetus auratus; how it was run: as §2
HIT-T15 [4] = experiment: Cytoprotective activity in hamster HIT-T15 cells assessed as inhibition of serum starvation-induced cell death after 24 hrs by MTT assay relative to control; format: functional, cell-based; settings: Mesocricetus auratus; how it was run: as §1
HIT-T15 [5] = experiment: Cytoprotective activity in hamster HIT-T15 cells assessed as inhibition of IFN-gamma/TNFalpha/IL1beta-induced cell death after 24 hrs by MTT assay relative to control; format: functional, cell-based; settings: Mesocricetus auratus; how it was run: as §2
EPC [6] = experiment: Cytoprotective activity in human EPC assessed as decrease in H2O2-induced ROS production after 2 hrs by DCF-DA flow cytometry assay; format: functional
How it was run: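 Human EPCs from peripheral blood mononuclear cells, cultured 21 days on collagen I in EGM-2. ROS measured by flow cytometry using DCF-DA (0.5 μM final) after 2 h of treatment. H₂O₂ 150 μM as positive control.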

[7] = target: Ras-related C3 botulinum toxin substrate 1 (Homo sapiens) (UniProt P63000); experiment: Inhibition of Rac1 activation
EPC [8] = experiment: Cytoprotective activity in human EPC assessed as decrease in H2O2-induced senescence associated beta-galactosidase positive cells at 10 uM after 24 hrs; format: functional
How it was run: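 EPCs given test peptides (1 μM or 10 μM) with or without H₂O₂ for 24 h. Cells then fixed in 2% paraformaldehyde for 3 min and stained 24 h at 37 °C with X-gal solution. SA-β-gal-positive cells counted out of 100 at 20× by three investigators.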

HIT-T15 [9] = experiment: Antiapoptotic activity in hamster HIT-T15 cells assessed as reduction in IFN-gamma/TNFalpha/IL1beta-induced apoptosis at 1 nM after 24 hrs by Hoechst staining relative to control; format: functional, cell-based; settings: Mesocricetus auratus
How it was run: (§3)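 HIT-T15 cells serum-starved 24 h, then 24 h in serum-free medium with IFN-γ 100 ng/mL, TNF-α 200 ng/mL, IL-1β 10 ng/mL plus peptide. Cells pooled with floating cells, formaldehyde-fixed, ethanol-stored, stained with 10 μg/mL Hoechst 33258. Condensed/fragmented nuclei counted, 500 nuclei in duplicate, n = 3. Reported as percent apoptotic cells.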

HIT-T15 [10] = experiment: Antiapoptotic activity in hamster HIT-T15 cells assessed as reduction in IFN-gamma/TNFalpha/IL1beta-induced apoptosis at 10 nM after 24 hrs by Hoechst staining relative to control; format: functional, cell-based; settings: Mesocricetus auratus; how it was run: as §3
HIT-T15 [11] = experiment: Antiapoptotic activity in hamster HIT-T15 cells assessed as reduction in IFN-gamma/TNFalpha/IL1beta-induced apoptosis at 100 nM after 24 hrs by Hoechst staining relative to control; format: functional, cell-based; settings: Mesocricetus auratus; how it was run: as §3
Pancreatic islet [12] = experiment: Cytoprotective activity in human pancreatic islet cells assessed as inhibition of IFN-gamma/TNFalpha/IL1beta-induced cell death at 100 nM after 24 hrs by MTT assay relative to control; format: functional
How it was run: (§4)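 Human donor islets (purity >70%, 25/well) serum-starved 24 h, then 24 h serum-free with peptide (1–100 nM), alone or with IFN-γ 100 ng/mL, TNF-α 200 ng/mL, IL-1β 10 ng/mL. MTT 1 mg/mL ~1 h, DMSO, A570. Percent of serum-free or cytokine control. ≥3 experiments in quadruplicate.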

Pancreatic islet [13] = experiment: Cytoprotective activity in human pancreatic islet cells assessed as inhibition of serum starvation-induced cell death at 1 nM after 24 hrs by MTT assay relative to control; format: functional; how it was run: as §4
Pancreatic islet [14] = experiment: Cytoprotective activity in human pancreatic islet cells assessed as inhibition of serum starvation-induced cell death at 10 nM after 24 hrs by MTT assay relative to control; format: functional; how it was run: as §4
Pancreatic islet [15] = experiment: Cytoprotective activity in human pancreatic islet cells assessed as inhibition of serum starvation-induced cell death at 100 nM after 24 hrs by MTT assay relative to control; format: functional; how it was run: as §4
Pancreatic islet [16] = experiment: Cytoprotective activity in human pancreatic islet cells assessed as inhibition of IFN-gamma/TNFalpha/IL1beta-induced cell death at 1 nM after 24 hrs by MTT assay relative to control; format: functional; how it was run: as §4
Pancreatic islet [17] = experiment: Cytoprotective activity in human pancreatic islet cells assessed as inhibition of IFN-gamma/TNFalpha/IL1beta-induced cell death at 10 nM after 24 hrs by MTT assay relative to control; format: functional; how it was run: as §4
Pancreatic islet [18] = experiment: Cytoprotective activity in human pancreatic islet cells assessed as inhibition of IFN-gamma/TNFalpha/IL1beta-induced cell death at 100 nM after 72 hrs by MTT assay relative to control; format: functional
How it was run: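 Human donor islets (>70% purity, 25/well) held 72 h in serum-free medium with peptide, alone or with IFN-γ/TNF-α/IL-1β at 5 ng/mL each. Viability by MTT (1 mg/mL ~1 h, DMSO, 570 nm). Mean ± SE of ≥3 experiments in quadruplicate.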

| Molecule | Activity (HIT-T15 [1]) | Activity (HIT-T15 [2]) | other results |
| --- | --- | --- | --- |
| CC(C)[C@@H](NC(=O)[C@@H](CCCNC(=N)N)NC(=O)[C@@H](CCC(N)=O)NC(=O)[C@@H](Cc1cnc[nH]1)NC(=O)[C@@H](CCC(=O)O)NC(=O)[C@H]1CCCN1C(=O)[C@H](N)CO)C(=O)N[C@H](CCC(N)=O)C(N)=O | inactive | inactive | – |
| CC(C)[C@@H](NC(=O)[C@H](CCCNC(=N)N)NC(=O)[C@H](CCC(N)=O)NC(=O)[C@H](Cc1cnc[nH]1)NC(=O)[C@H](CCC(=O)O)NC(=O)[C@@H]1CCCN1C(=O)[C@@H](N)CO)C(=O)N[C@@H](CCC(N)=O)C(N)=O | inactive | inactive | – |
| CC(C)[C@@H](NC(=O)[C@H](N)CCC(N)=O)C(=O)N[C@H](CCCNC(=N)N)C(=O)N[C@H](CCC(N)=O)C(=O)N[C@H](Cc1cnc[nH]1)C(=O)N[C@H](CCC(=O)O)C(=O)N1CCC[C@@H]1C(=O)N[C@H](CO)C(N)=O | inactive | inactive | – |
| CC(C)[C@H](NC(=O)[C@@H](CCCNC(=N)N)NC(=O)[C@H](CCC(N)=O)NC(=O)[C@H](Cc1cnc[nH]1)NC(=O)[C@H](CCC(=O)O)NC(=O)[C@@H]1CCCN1C(=O)[C@@H](N)CO)C(=O)N[C@@H](CCC(N)=O)C(N)=O | inactive | inactive | – |
| CC(C)[C@H](NC(=O)[C@H](CCCNC(=N)N)NC(=O)[C@@H](CCC(N)=O)NC(=O)[C@H](Cc1cnc[nH]1)NC(=O)[C@H](CCC(=O)O)NC(=O)[C@@H]1CCCN1C(=O)[C@@H](N)CO)C(=O)N[C@@H](CCC(N)=O)C(N)=O | inactive | inactive | – |
| CC(C)[C@H](NC(=O)[C@H](CCCNC(=N)N)NC(=O)[C@H](CCC(N)=O)NC(=O)[C@@H](Cc1cnc[nH]1)NC(=O)[C@H](CCC(=O)O)NC(=O)[C@@H]1CCCN1C(=O)[C@@H](N)CO)C(=O)N[C@@H](CCC(N)=O)C(N)=O | inactive | inactive | – |
| CC(C)[C@H](NC(=O)[C@H](CCCNC(=N)N)NC(=O)[C@H](CCC(N)=O)NC(=O)[C@H](Cc1cnc[nH]1)NC(=O)[C@@H](CCC(=O)O)NC(=O)[C@@H]1CCCN1C(=O)[C@@H](N)CO)C(=O)N[C@@H](CCC(N)=O)C(N)=O | inactive | inactive | – |
| CC(C)[C@H](NC(=O)[C@H](CCCNC(=N)N)NC(=O)[C@H](CCC(N)=O)NC(=O)[C@H](Cc1cnc[nH]1)NC(=O)[C@H](CCC(=O)O)NC(=O)[C@@H]1CCCN1C(=O)[C@@H](N)CO)C(=O)N[C@H](CCC(N)=O)C(N)=O | inactive | inactive | – |
| CC(C)[C@H](NC(=O)[C@H](CCCNC(=N)N)NC(=O)[C@H](CCC(N)=O)NC(=O)[C@H](Cc1cnc[nH]1)NC(=O)[C@H](CCC(=O)O)NC(=O)[C@@H]1CCCN1C(=O)[C@H](N)CO)C(=O)N[C@@H](CCC(N)=O)C(N)=O | inactive | inactive | – |
| CC(C)[C@H](NC(=O)[C@H](CCCNC(=N)N)NC(=O)[C@H](CCC(N)=O)NC(=O)[C@H](Cc1cnc[nH]1)NC(=O)[C@H](CCC(=O)O)NC(=O)[C@H]1CCCN1C(=O)[C@@H](N)CO)C(=O)N[C@@H](CCC(N)=O)C(N)=O | inactive | inactive | – |
| N=C(N)NCCC[C@H](NC(=O)[C@H](CCC(N)=O)NC(=O)[C@H](Cc1cnc[nH]1)NC(=O)[C@@H](N)CCC(=O)O)C(N)=O (H-EHQR-NH2) | – | inactive | – |
| CC(C)[C@H](NC(=O)[C@H](CCCNC(=N)N)NC(=O)[C@H](CCC(N)=O)NC(=O)[C@@H](N)Cc1cnc[nH]1)C(N)=O (H-HQRV-NH2) | – | – | Activity (HIT-T15 [3]): Active |
| N=C(N)NCCC[C@H](NC(=O)[C@H](CCC(N)=O)NC(=O)[C@@H](N)Cc1cnc[nH]1)C(N)=O (H-His-Gln-Arg-NH2) | – | inactive | – |
| CC(C)[C@@H]1NC(=O)[C@H](CCCNC(=N)N)NC(=O)[C@H](CCC(N)=O)NC(=O)[C@H](Cc2cnc[nH]2)NC(=O)[C@H](CCC(=O)O)NC(=O)[C@@H]2CCCN2C(=O)[C@H](CO)NC(=O)[C@H](CCC(N)=O)NC1=O (cyclo(EHQRVQSP)) | – | – | Activity (HIT-T15 [4]): Dose-dependent effect; Activity (HIT-T15 [5]): Dose-dependent effect; Activity (EPC [6]): Active; inhibition [7]: Active; Activity (EPC [8]): Active |
| H-APEHQRVQ-NH2 | Active | Active | – |
| H-EHQRV-NH2 | – | – | Activity (HIT-T15 [9]): inactive; Activity (HIT-T15 [10]): inactive; Activity (HIT-T15 [11]): Active; Activity (HIT-T15 [3]): Active |
| H-EHQRVQ-NH2 | – | Active | Activity (HIT-T15 [10]): Active; Activity (HIT-T15 [11]): Active |
| H-ESKKPPAKLQPR-OH | inactive | inactive | Activity (Pancreatic islet [12]): inactive; Activity (Pancreatic islet [13]): inactive; Activity (Pancreatic islet [14]): inactive; Activity (Pancreatic islet [15]): inactive; Activity (Pancreatic islet [16]): inactive; Activity (Pancreatic islet [17]): inactive |
| H-GSSFL-NH2 | inactive | inactive | Activity (Pancreatic islet [12]): inactive; Activity (Pancreatic islet [13]): inactive; Activity (Pancreatic islet [14]): inactive; Activity (Pancreatic islet [15]): inactive; Activity (Pancreatic islet [16]): inactive; Activity (Pancreatic islet [17]): inactive |
| H-GSSFLSPEHQRVQQ-NH2 | Active | Active | Activity (Pancreatic islet [12]): Active; Activity (Pancreatic islet [14]): Active; Activity (Pancreatic islet [15]): Active; Activity (Pancreatic islet [16]): inactive; Activity (Pancreatic islet [17]): inactive |
| H-GSSFLSPEHQRVQQRKES-NH2 | Active | Active | Activity (Pancreatic islet [12]): inactive; Activity (Pancreatic islet [13]): Active; Activity (Pancreatic islet [14]): Active; Activity (Pancreatic islet [15]): inactive; Activity (Pancreatic islet [16]): Active; Activity (Pancreatic islet [17]): Active |
| H-QQVRQHEPSLFSSG-OH | – | inactive | Activity (Pancreatic islet [12]): inactive; Activity (HIT-T15 [9]): inactive; Activity (HIT-T15 [10]): inactive; Activity (HIT-T15 [11]): inactive; Activity (Pancreatic islet [18]): inactive; Activity (Pancreatic islet [15]): inactive |
| H-SAEHQRVQ-NH2 | Active | Active | – |
| H-SPAHQRVQ-NH2 | Active | Active | – |
| H-SPEAQRVQ-NH2 | Active | Active | – |
| H-SPEHARVQ-NH2 | inactive | inactive | – |
| H-SPEHQAVQ-NH2 | inactive | inactive | – |
| H-SPEHQRAQ-NH2 | Active | Active | – |
| H-SPEHQRVA-NH2 | Active | Active | – |
